Measured values collected from several papers.
Compare with care: the assays were run in different laboratories.
Target: SNF-related serine/threonine-protein kinase (SNRK, Homo sapiens, UniProt Q9NRH2)
Residues used in one study (Q9NRH2 1-765): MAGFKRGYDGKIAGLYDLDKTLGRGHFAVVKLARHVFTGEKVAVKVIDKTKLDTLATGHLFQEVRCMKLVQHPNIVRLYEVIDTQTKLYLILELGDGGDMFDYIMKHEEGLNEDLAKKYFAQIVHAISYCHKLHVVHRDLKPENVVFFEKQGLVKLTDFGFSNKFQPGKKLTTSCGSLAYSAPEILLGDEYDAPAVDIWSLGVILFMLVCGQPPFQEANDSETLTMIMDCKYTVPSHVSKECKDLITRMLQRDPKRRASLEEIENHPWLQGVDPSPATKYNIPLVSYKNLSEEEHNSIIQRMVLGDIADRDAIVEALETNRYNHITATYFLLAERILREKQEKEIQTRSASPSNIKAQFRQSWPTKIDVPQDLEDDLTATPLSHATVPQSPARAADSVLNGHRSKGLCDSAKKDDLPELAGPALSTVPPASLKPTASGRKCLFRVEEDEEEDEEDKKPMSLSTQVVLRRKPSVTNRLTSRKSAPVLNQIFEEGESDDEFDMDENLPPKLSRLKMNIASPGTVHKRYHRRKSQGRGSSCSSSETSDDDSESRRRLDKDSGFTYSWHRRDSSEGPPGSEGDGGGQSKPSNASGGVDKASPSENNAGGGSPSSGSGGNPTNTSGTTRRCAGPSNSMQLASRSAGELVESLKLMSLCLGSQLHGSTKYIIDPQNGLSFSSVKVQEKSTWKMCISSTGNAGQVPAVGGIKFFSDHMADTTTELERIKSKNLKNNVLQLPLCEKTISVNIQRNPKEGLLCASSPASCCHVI

CS(=O)(=O)N1CCCC(NC(=O)[C@H](CCC2CCCCC2)NC(=O)c2ccc(CNc3ncnc4c3nnn4-c3ccccc3)cc2)C1 (stereo partly shown) — remaining binding (cell-free assay; competition with immobilised ligand; 0.1 µM): 81%
CN(C)c1nccc(-c2cnc3ncccn23)n1 — remaining binding (binding; 1 µM): 91%
O=C(Nc1cccnn1)N1CCC(=Cc2cccc(Oc3ccc(C(F)(F)F)cn3)c2)CC1 — remaining binding (cell-free assay; competition with immobilised ligand; 1 µM): 100%
CN(C)c1ncc(F)c(-c2cnn3ncccc23)n1 — remaining binding (binding; 1 µM): 100%
O=c1nc(-c2ccccn2)sc2ccccc12 — remaining binding (binding; competition with immobilised ligand; 1 µM): 100%
N[C@@H]1CCN(c2nccc(-c3cnn4ncccc34)n2)C1 — remaining binding (binding; 1 µM): 100%
CNC(=O)[C@@H]1CC[C@@H](n2c(-c3ccc4cnccc4c3)nc3ccc(C(=O)NCc4cccc(C(N)=O)c4)cc32)C1 — remaining binding (binding; competition with immobilised ligand; 1 µM): 100%
F[C@@H]1CCN(c2nccc(-c3cnn4ncccc34)n2)C1 — remaining binding (binding; 1 µM): 100%
O=C(NCC1CCOCC1)c1n[nH]cc1NC(=O)c1c(F)cccc1F — remaining binding (binding; competition with immobilised ligand; 1 µM): 84%
COc1cc(-c2cn(C3CCc4c(F)cccc4N(CC(F)(F)F)C3=O)nn2)ccc1-n1cnc(C)c1 (stereo not shown) — remaining binding (cell-free assay; competition with immobilised ligand; 1 µM): 100%
COc1cnc(Nc2cccc(S(N)(=O)=O)c2)nc1N1CCN(c2ccccc2)C(=O)C1 — remaining binding (binding; competition with immobilised ligand; 1 µM): 85%
O=C(NCCCN1CCOCC1)c1ccc(Nc2nccc(-c3cc4ccccc4s3)n2)cc1 — remaining binding (binding; competition with immobilised ligand; 1 µM): 99%
COc1ccc2c(c1)O[C@@H](c1ccc(OC)c(OC)c1)C[C@H]2NC(=O)C1(c2ccc3c(c2)OC(F)(F)O3)CC1 — remaining binding (cell-free assay; competition with immobilised ligand; 1 µM): 90%
c1cncc(-c2cccc(Nc3nccc(NC4CCCCC4)n3)c2)c1 — remaining binding (binding; competition with immobilised ligand; 10 µM): 69%
CN(C)c1nccc(-c2cnn3ncccc23)n1 — remaining binding (binding; 1 µM): 100%
CC(=O)N1CCC(c2ccc(C(=O)NC(=N)N)cc2C(F)(F)F)CC1 — remaining binding (cell-free assay; competition with immobilised ligand; 1 µM): 100%
c1cnn2ncc(-c3ccnc(N4CCC45COC5)n3)c2c1 — remaining binding (binding; 1 µM): 67%
COc1ncc2cc3ccccc3nc2c1C#N — remaining binding (cell-free assay; competition with immobilised ligand; 5 µM): 100%
O=C(NCCCN1CCOCC1)c1ccc(Nc2ncc(Cl)c(-c3ccc(Cl)s3)n2)cc1 — remaining binding (binding; competition with immobilised ligand; 1 µM): 100%
C[C@@H]1CCN(c2nccc(-c3cnn4ncccc34)n2)C1 — remaining binding (binding; 1 µM): 92%
CC(=O)N1CCC(c2ccc(C(=O)NC3=NCCN3)cc2C(F)(F)F)CC1 — remaining binding (cell-free assay; competition with immobilised ligand; 1 µM): 98%
O=C(c1ccc(Nc2ncc(Cl)c(-c3ccc(Cl)s3)n2)cc1)N1CCC(N2CCCC2)CC1 — remaining binding (binding; competition with immobilised ligand; 1 µM): 87%
